3 compounds from paper PMC4232461 (Nature chemical biology, 2014) can be followed below.

Where a SMILES comes first, the peptide text is derived from it. The star is where a group is joined. Cbz = O=C(OCc1ccccc1)*

Her3, sequence (P21860 20-1342): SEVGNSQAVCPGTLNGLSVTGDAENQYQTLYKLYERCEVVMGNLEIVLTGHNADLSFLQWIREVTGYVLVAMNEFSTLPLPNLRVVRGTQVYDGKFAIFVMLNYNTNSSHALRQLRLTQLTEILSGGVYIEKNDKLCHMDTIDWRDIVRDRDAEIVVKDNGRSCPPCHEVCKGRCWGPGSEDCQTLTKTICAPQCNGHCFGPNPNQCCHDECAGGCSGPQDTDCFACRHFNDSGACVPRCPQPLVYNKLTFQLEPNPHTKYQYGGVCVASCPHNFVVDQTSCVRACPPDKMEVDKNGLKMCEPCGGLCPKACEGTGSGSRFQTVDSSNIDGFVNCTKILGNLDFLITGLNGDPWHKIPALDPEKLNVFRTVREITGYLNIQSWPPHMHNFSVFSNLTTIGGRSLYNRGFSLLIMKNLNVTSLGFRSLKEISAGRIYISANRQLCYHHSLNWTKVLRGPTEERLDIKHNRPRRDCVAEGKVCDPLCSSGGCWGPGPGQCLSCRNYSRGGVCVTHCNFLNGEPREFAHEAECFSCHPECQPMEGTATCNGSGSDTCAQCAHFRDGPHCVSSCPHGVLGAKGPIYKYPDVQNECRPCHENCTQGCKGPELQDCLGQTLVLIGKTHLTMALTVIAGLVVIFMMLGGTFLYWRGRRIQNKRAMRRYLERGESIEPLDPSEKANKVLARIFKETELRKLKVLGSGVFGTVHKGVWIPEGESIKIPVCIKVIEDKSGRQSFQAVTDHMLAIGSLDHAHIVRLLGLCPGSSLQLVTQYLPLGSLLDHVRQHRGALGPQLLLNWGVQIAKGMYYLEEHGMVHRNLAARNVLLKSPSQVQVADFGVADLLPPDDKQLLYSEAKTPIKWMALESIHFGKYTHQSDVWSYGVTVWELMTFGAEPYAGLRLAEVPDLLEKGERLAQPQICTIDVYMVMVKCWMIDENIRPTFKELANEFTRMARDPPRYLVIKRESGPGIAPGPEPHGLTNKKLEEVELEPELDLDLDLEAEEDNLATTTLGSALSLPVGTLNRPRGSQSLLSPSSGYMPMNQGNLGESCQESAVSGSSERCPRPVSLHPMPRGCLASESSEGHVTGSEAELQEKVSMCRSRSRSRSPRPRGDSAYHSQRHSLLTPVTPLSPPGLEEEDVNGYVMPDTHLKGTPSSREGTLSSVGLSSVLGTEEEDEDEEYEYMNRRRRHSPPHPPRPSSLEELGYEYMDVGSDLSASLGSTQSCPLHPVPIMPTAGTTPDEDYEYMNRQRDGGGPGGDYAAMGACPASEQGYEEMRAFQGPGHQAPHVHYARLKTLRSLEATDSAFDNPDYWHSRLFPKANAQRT

The target of the experiment is Her3 (Homo sapiens, UniProt P21860). Description: Western blot of Her3 level in PC9 GR4 cells. The format is cell-based. Conditions: combination with TX2-121-1 (0.5 μM), 116-9e 1.0 μM, 17-AAG 0.1 μM. In outline:
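Serum-starved PC9 GR4 cells were treated with test compounds, then stimulated for 30 min with 100 ng/ml NRG. Cells were lysed in Tris/NaCl/EDTA/1% NP-40 buffer with phosphatase and protease inhibitors, and protein was normalised by BCA. Lysates were resolved on 4–12% SDS-PAGE and PVDF blots were probed for p-Her3, Her3, p-Akt (Ser473), Akt, p-Erk1/2 (Thr202/Tyr204) and Erk1/2.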
(In general: A western blot detects proteins with antibodies after separation by electrophoresis.)
For `CC(C)C[C@@H](C=O)NC(=O)[C@H](CC(C)C)NC(=O)[C@H](CC(C)C)NC(=O)OCc1ccccc1` [MG132] (Cbz-Leu-Leu-Leu-aldehyde), the “effect on TX2-121-1 induced Her3 degradation” value (from here on “effect”) is “diminished”.

For the compound `C=CCNC1=C2C[C@@H](C)C[C@H](OC)[C@H](O)[C@@H](C)/C=C(\C)[C@H](OC(N)=O)[C@@H](OC)/C=C\C=C(/C)C(=O)NC(=CC1=O)C2=O` [17-AAG, 17-N-allylamino-17-demethoxygeldanamycin], the “effect” value is “enhanced degradation of Her3”.

Consider `CC1=C(C(=O)OCc2ccccc2)C(c2ccc(-c3ccccc3)cc2)NC(=O)N1CCCCCC(=O)O` (stereo not drawn) [116-9e, 4-[1,1′-biphenyl]-4-yl-3,4-dihydro-6-methyl-2-oxo-5-[(phenylmethoxy)carbonyl]-1(2H)-pyrimidinehexanoic acid], for which the “effect” value is “enhanced degradation of Her3”.
